Reference: ChEMBL document CHEMBL1149394, “Guiding farnesyltransferase inhibitors from an ECLiPS library to the catalytic zinc” (Bioorg Med Chem Lett, 2006)

Experiments:
[1] = target: Geranylgeranyl transferase type I (Homo sapiens, UniProt P49354+P53609); assay: Inhibitory activity against Geranylgeranyltransferase 1; format: protein-complex assay
Mus musculus = assay: AUC in mice at 10 mg/kg, po; format: ADME, organism-based, Plasma; design: dose 10 mg/kg, route oral; details: in vivo
[2] = Cmax in mice at 10 mg/kg, po; format: ADME, organism-based; design: dose 10 mg/kg, route oral; details: mouse, in vivo
[3] = Bioavailability in mice; format: ADME, organism-based; details: mouse, in vivo
[4] = target: T1, Protein farnesyltransferase (Homo sapiens, UniProt P49354+P49356); assay: Inhibitory activity against farnesyltransferase quantified by SPA assay; format: protein-complex assay
[5] = target: T1, Protein farnesyltransferase; assay: Inhibitory activity against Ha-Ras processing in COS7 cells; format: functional, cell-based, COS-7
[6] = target: T1, Protein farnesyltransferase; assay: Inhibitory activity against Farnesyltransferase quantified by modified SPA assay with improved sensitivity; format: protein-complex assay
Procedure, shortened: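 Scintillation proximity assay, high-sensitivity version. Purified FTase (30 pM final) was pre-incubated with inhibitor or DMSO control (5% v/v final) for 15 min at room temperature. The reaction was started with biotin-CVLS (100 nM final) and run for 60 min at 37 °C. It was quenched with a cold suspension of 250 mM EDTA pH 8.0, 0.5% BSA and SPA beads, then the IC50 was determined.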

Liver microsomes = assay: Metabolic stability in rat liver microsome; format: ADME
Procedure, shortened: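 Rat liver microsomes (cytochrome P450 content 6.7 µM) incubated 60 min at 37 °C with compound at 10 µM, KPi pH 7.4 and freshly prepared NADPH, in 1.0 ml final. Read-out is percent of compound remaining.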

IC50 [4] | IC50 [5] | Compound | further results
7 nM | > 200 nM | O=C(O)CCCC(=O)N1CCN(C2c3ccc(Cl)cc3CCc3cc(Br)cnc32)CC1C(=O)NCc1cccnc1 (configuration not stated) | –
47 nM | 140 nM | CC(C)NC(=O)N1CCN(C2c3ccc(Cl)cc3CCc3cc(Br)cnc32)CC1C(=O)NCc1cccnc1 (configuration not stated) | –
7.9 nM | 62 nM | COC(=O)CCCCC(=O)N1CCN(C2c3ccc(Cl)cc3CCc3cc(Br)cnc32)CC1C(=O)NCc1cccnc1 (configuration not stated) | –
22 nM | > 200 nM | CC(C)(C)OC(=O)N1CCN(C2c3ccc(Cl)cc3CCc3cc(Br)cnc32)CC1C(=O)NCc1cccnc1 (configuration not stated) | –
8 nM | 49 nM | CC(=O)CCCCC(=O)N1CCN(C2c3ccc(Cl)cc3CCc3cc(Br)cnc32)CC1C(=O)NCc1cccnc1 (configuration not stated) | –
13 nM | 11 nM | CN(C)C(=O)CCC(=O)N1CCN(C2c3ccc(Cl)cc3CCc3cc(Br)cnc32)CC1C(=O)NCc1cccnc1 (configuration not stated) | –
5.7 nM | 64 nM | CCCCC(=O)N1CCN(C2c3ccc(Cl)cc3CCc3cc(Br)cnc32)CC1C(=O)NCc1cccnc1 (configuration not stated) | –
7.3 nM | 50 nM | CC(C)CC(=O)N1CCN(C2c3ccc(Cl)cc3CCc3cc(Br)cnc32)CC1C(=O)NCc1cccnc1 (configuration not stated) | –
8.4 nM | 54 nM | CC(=O)CCCC(=O)N1CCN(C2c3ccc(Cl)cc3CCc3cc(Br)cnc32)CC1C(=O)NCc1cccnc1 (configuration not stated) | –
20 nM | 100 nM | COCCC(=O)N1CCN(C2c3ccc(Cl)cc3CCc3cc(Br)cnc32)CC1C(=O)NCc1cccnc1 (configuration not stated) | –
8 nM | 75 nM | CCCCCC(=O)N1CCN(C2c3ccc(Cl)cc3CCc3cc(Br)cnc32)CC1C(=O)NCc1cccnc1 (configuration not stated) | –
19 nM | 59 nM | CCCNC(=O)N1CCN(C2c3ccc(Cl)cc3CCc3cc(Br)cnc32)CC1C(=O)NCc1cccnc1 (configuration not stated) | –
11 nM | 47 nM | CC(=O)CCC(=O)N1CCN(C2c3ccc(Cl)cc3CCc3cc(Br)cnc32)CC1C(=O)NCc1cccnc1 (configuration not stated) | –
21 nM | 160 nM | CCOCC(=O)N1CCN(C2c3ccc(Cl)cc3CCc3cc(Br)cnc32)CC1C(=O)NCc1cccnc1 (configuration not stated) | –
12 nM | 120 nM | CC(C)(C)CC(=O)N1CCN(C2c3ccc(Cl)cc3CCc3cc(Br)cnc32)CC1C(=O)NCc1cccnc1 (configuration not stated) | –
9.1 nM | 45 nM | CCCCNC(=O)N1CCN(C2c3ccc(Cl)cc3CCc3cc(Br)cnc32)CC1C(=O)NCc1cccnc1 (configuration not stated) | –

Further lines, the molecule ahead of its results:

Compound | IC50 [4] | IC50 [5] | further results
O=C(NCCCn1ccnc1)C1CN(C2c3ccc(Cl)cc3CCc3cc(Br)cnc32)CCN1C(=O)NC1CCCCC1 (stereo in doubt; 41b) | 1.5 nM | 0.56 nM | IC50 [1]: > 10 µM; AUC (Mus musculus): 1.66 µg·h/mL; Cmax [2]: 2550 nM; bioavailability [3]: 10.6%
CC(C)CNC(=O)N1CCN(C2c3ccc(Cl)cc3CCc3cc(Br)cnc32)CC1C(=O)NCc1cccnc1 (configuration not stated) | 8 nM | 52 nM | –
Cn1cncc1CCNC(=O)C1CN(C2c3ccc(Cl)cc3CCc3cc(Br)cnc32)CCN1C(=O)NC1CCCCC1 (configuration not stated) | 7.3 nM | 13 nM | –
O=C(NCc1cccnc1)C1CN(C2c3ccc(Cl)cc3CCc3cc(Br)cnc32)CCN1C(=O)NC1CCCC1 (configuration not stated) | 14 nM | 28 nM | –
O=C(Nc1nncs1)C1CN(C2c3ccc(Cl)cc3CCc3cc(Br)cnc32)CCN1C(=O)NC1CCCCC1 (configuration not stated) | 490 nM | > 10000 nM | –
O=C(NCCCc1c[nH]cn1)C1CN(C2c3ccc(Cl)cc3CCc3cc(Br)cnc32)CCN1C(=O)NC1CCCCC1 (configuration not stated) | 13 nM | 9.7 nM | –
O=C(NCCCn1ccnc1)C1CN(C2c3ccc(Cl)cc3CCc3cc(Br)cnc32)CCN1C(=O)NC1CCCCC1 (stereo in doubt; 41a) | 2 nM | 1.2 nM | IC50 [1]: 22 µM; IC50 [6]: 0.1 nM; Stability (Liver microsomes): > 95%
CCCCC(=O)N1CCN(C2c3ccc(Cl)cc3CCc3cc(Br)cnc32)CC1C(=O)NCc1ccc[n+]([O-])c1 (configuration not stated) | – | > 200 nM | –
O=C(NCc1cccnc1)C1CN(C2c3ccc(Cl)cc3CCc3cc(Br)cnc32)CCN1C(=O)NC1CC1 (configuration not stated) | 51 nM | 260 nM | –
O=C(NCc1cccnc1)C1CN(C2c3ccc(Cl)cc3CCc3cc(Br)cnc32)CCN1C(=O)C1CCCC1 (configuration not stated) | 17 nM | 65 nM | –
O=C(NCc1cccnc1)C1CN(C2c3ccc(Cl)cc3CCc3cc(Br)cnc32)CCN1C(=O)NC1CCCCC1 (configuration not stated) | 5.5 nM | 8.6 nM | –
Cn1cnc(CCNC(=O)C2CN(C3c4ccc(Cl)cc4CCc4cc(Br)cnc43)CCN2C(=O)NC2CCCCC2)c1 (configuration not stated) | 26 nM | 91 nM | –
O=C(NCc1cccnc1)C1CN(C2c3ccc(Cl)cc3CCc3cc(Br)cnc32)CCN1C(=O)NCC1CCCCC1 (configuration not stated) | 10 nM | 53 nM | –
CCCCC(=O)N1CCN(C2c3ccc(Cl)cc3CCc3cc(Br)cnc32)CC1C(=O)NCc1c[nH]cn1 (configuration not stated) | 45 nM | 210 nM | –
CCCCC(=O)N1CCN(C2c3ccc(Cl)cc3CCc3cc(Br)cnc32)CC1C(=O)NCCc1c[nH]cn1 (configuration not stated) | – | 60 nM | –
CC(C)(C)NC(=O)N1CCN(C2c3ccc(Cl)cc3CCc3cc(Br)cnc32)CC1C(=O)NCc1cccnc1 (configuration not stated) | 15 nM | 54 nM | –
O=C(NCCCN1CCCC1=O)C1CN(C2c3ccc(Cl)cc3CCc3cc(Br)cnc32)CCN1C(=O)NC1CCCCC1 (configuration not stated) | 14 nM | 20 nM | –
CCCCC(=O)N1CCN(C2c3ccc(Cl)cc3CCc3cc(Br)cnc32)CC1C(=O)Nc1cc(C)no1 (configuration not stated) | 560 nM | > 4500 nM | –
CCCCC(=O)N1CCN(C2c3ccc(Cl)cc3CCc3cc(Br)cnc32)CC1C(=O)NCc1ncc[nH]1 (configuration not stated) | 80 nM | > 200 nM | –
O=C(NCc1cccnc1)C1CN(C2c3ccc(Cl)cc3CCc3cc(Br)cnc32)CCN1C(=O)CCC1CCCCC1 (configuration not stated) | 20 nM | 38 nM | –
O=C(NCc1cccnc1)C1CN(C2c3ccc(Cl)cc3CCc3cc(Br)cnc32)CCN1C(=O)C1CCCCCC1 (configuration not stated) | 12 nM | 85 nM | –
CCCCC(=O)N1CCN(C2c3ccc(Cl)cc3CCc3cc(Br)cnc32)CC1C(=O)Nc1cccnc1 (configuration not stated) | 18 nM | 100 nM | –
O=C(NCCc1c[nH]cn1)C1CN(C2c3ccc(Cl)cc3CCc3cc(Br)cnc32)CCN1C(=O)NC1CCCCC1 (configuration not stated) | 7 nM | 18 nM | –
O=C(NCc1cccnc1)C1CN(C2c3ccc(Cl)cc3CCc3cc(Br)cnc32)CCN1C(=O)NC1CCCCCC1 (configuration not stated) | 9.1 nM | 52 nM | –
Cc1ccc(CNC(=O)C2CN(C3c4ccc(Cl)cc4CCc4cc(Br)cnc43)CCN2C(=O)NC2CCCCC2)cn1 (configuration not stated) | 61 nM | 550 nM | –
O=C(NCCCn1ccnc1)C1CN(C2c3ccc(Cl)cc3CCc3cc(Br)cnc32)CCN1C(=O)NC1CCCCC1 (stereo in doubt; 41) | 4.5 nM | 4.2 nM | –
CCCCC(=O)N1CCN(C2c3ccc(Cl)cc3CCc3cc(Br)cnc32)CC1C(=O)Nc1cnccn1 (configuration not stated) | 190 nM | 570 nM | –
Cc1noc(C)c1CNC(=O)C1CN(C2c3ccc(Cl)cc3CCc3cc(Br)cnc32)CCN1C(=O)NC1CCCCC1 (configuration not stated) | 760 nM | – | –
